Broadly, the IC50 is the point on the concentration scale where inhibition reaches its midpoint.

The nature of assay [1]: Cytotoxicity against vinblastine-selected human KBV1 cells after 72 hrs by MTT assay. As to conditions: KB-V1, 72 h. It counts as functional, cell-based. Summed up:
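Grown in DMEM with 10% FBS. MTT assay: 4000 cells/well, 24 h settling, serial dilutions of drug, 72 h at 37 °C in 5% CO2. MTT in IMDM 4 h, then acidified ethanol 15 min, A570 with 690 nm background. IC50 is the concentration reducing absorbance to 50% of untreated control. Three experiments in triplicate. KB-V1-R comes from KB-V1 grown long-term drug-free.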
A general note: Formazan colour is commonly taken as a measure of viable cells.

Assay [2] in a line: Cytotoxicity against human KB-3-1 cells after 72 hrs by MTT assay. As to conditions: KB 3-1, 72 h. It counts as functional, cell-based. Summed up:
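Grown in DMEM with 10% FBS. MTT assay: 4000 cells/well, 24 h settling, serial dilutions of drug, 72 h at 37 °C in 5% CO2. MTT in IMDM 4 h, then acidified ethanol 15 min, A570 with 690 nm background. Three experiments in triplicate. KB-V1-R comes from KB-V1 grown long-term drug-free.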

A short description of assay [3]: Selectivity ratio of IC50 for human KB-3-1 cells to IC50 for human KBV1 cells selected at 1 ug/mL vinblastine. It counts as functional. In short, it runs like this:
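Selectivity ratio: IC50 in the parental or empty-vector cells divided by IC50 in the P-gp-expressing cells (KB-V1, or ABCB1-transfected LLC-PK1). MTT assay: 4000 cells/well established for 24 h, then 72 h exposure to serially diluted drug at 37 °C, 5% CO2. MTT for 4 h, acidified ethanol lysis, A570 corrected at A690. IC50 is the concentration giving 50% of untreated absorbance, from at least three experiments.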

For the compound `O=C1Nc2ccccc2/C1=N/NC(=S)NCc1ccccc1`, the IC50 was determined as 7.63 µM in assay [1] and 11.7 µM in assay [2]. In assay [3], the “Ratio IC50” value was determined as 1.5.
Regarding `CC(C)c1ccc(NC(=S)N/N=C2\C(=O)Nc3ccccc32)cc1`, the IC50 is 1.09 µM in assay [1] and 9.11 µM in assay [2]. For the same compound, the “Ratio IC50” value in assay [3] was 8.4.
As to `O=C1Nc2ccccc2/C1=N/NC(=S)Nc1ccc(Oc2ccccc2)cc1`, the IC50 is 1.67 µM in assay [1] and 5.72 µM in assay [2]. For the same compound, the “Ratio IC50” value in assay [3] worked out at 3.4.
In the same order, the values of `CNC(=S)N/N=C1\C(=O)Nc2ccccc21` are 19.4 µM, 35.3 µM and 1.8.
As for `CN(C)c1ccc(NC(=S)N/N=C2\C(=O)Nc3ccccc32)cc1`, the results for the IC50 in assay [1] and in assay [2] were 2.32 µM and 6.95 µM, respectively. Moreover, the “Ratio IC50” value in assay [3] is 3.
On the same counts, the results for `O=C1Nc2ccccc2/C1=N/NC(=S)Nc1cccc2ccccc12` are 2.21 µM, 5.12 µM and 2.3.
In the same order, the values of `COc1cc(NC(=S)N/N=C2\C(=O)Nc3ccccc32)cc(OC)c1OC` are 3.49 µM, 11.1 µM and 3.2.
As to `CCCCNC(=S)N/N=C1\C(=O)Nc2ccccc21`, the values for the IC50 in assay [1] and in assay [2] were 5.69 µM and 10.9 µM, respectively. Moreover, the “Ratio IC50” value in assay [3] was determined as 1.9.
Consider `O=C1Nc2ccccc2/C1=N/NC(=S)Nc1cc(F)c(F)c(F)c1`, for which the figures for the IC50 in assay [1] and in assay [2] were 2.15 µM and 4.41 µM, respectively. For the same compound, the “Ratio IC50” value in assay [3] is given as 2.1.
On the same counts, the results for `O=C1Nc2ccccc2/C1=N/NC(=S)Nc1ccc2c(c1)CCC2` are 2.85 µM, 5.8 µM and 2.
Regarding `COc1ccccc1NC(=S)N/N=C1\C(=O)Nc2ccccc21`, the IC50 in assay [1] came out at 2.69 µM; in assay [2] it was 4.96 µM. In addition, the “Ratio IC50” value in assay [3] is recorded as 1.8.
In the case of `CCc1ccc(NC(=S)N/N=C2\C(=O)Nc3ccccc32)cc1`, the values for the IC50 in assay [1] and in assay [2] were 1.34 µM and 4.05 µM, respectively. Further, the “Ratio IC50” value in assay [3] was determined as 3.
On to `O=C1Nc2ccccc2/C1=N/NC(=S)Nc1cccnc1`, for which the IC50 in assay [1] and in assay [2] was more than 50 µM each time.
In the case of `O=C1Nc2ccccc2/C1=N/NC(=S)NC12CC3CC(CC(C3)C1)C2`, the IC50 was 1.02 µM in assay [1] and 3.16 µM in assay [2]. For the same compound, in assay [3], the “Ratio IC50” value is given as 3.1.
For `O=C1Nc2ccccc2/C1=N/NC(=S)Nc1ccc(C(F)(F)F)cc1`, the results for the IC50 in assay [1] and in assay [2] were 2.1 µM and 8.59 µM, respectively. Also, the “Ratio IC50” value in assay [3] stood at 4.1.
As for `CC(C)NC(=S)N/N=C1\C(=O)Nc2ccccc21`, the IC50 in assay [1] turned out to be 10.2 µM; in assay [2] it was 39.3 µM. In assay [3], the “Ratio IC50” value was determined as 3.8.
In the same order, the values of `CCCC1CCC(c2ccc(NC(=S)N/N=C3\C(=O)Nc4ccccc43)cc2)CC1` (configuration not stated) are 11 µM, 17.5 µM and 1.6.
In the same order, the values of `O=C1Nc2ccccc2/C1=N/NC(=S)Nc1cccc(Cl)c1` are 0.64 µM, 1.87 µM and 2.9.
For the compound `O=C1Nc2ccccc2/C1=N/NC(=S)Nc1c(F)cc(F)cc1F`, the IC50 in assay [1] was 7.28 µM; in assay [2], 38.4 µM. For the same compound, the “Ratio IC50” value in assay [3] is 5.3.
On to `O=C1Nc2ccccc2/C1=N/NC(=S)Nc1ccc(C(=O)O)cc1`, for which the IC50 in assay [1] and in assay [2] was more than 50 µM throughout.
Regarding `O=C1Nc2ccccc2/C1=N/NC(=S)Nc1ccc(O)cc1`, the figures for the IC50 in assay [1] and in assay [2] were 21.6 µM and 35.8 µM, respectively. For the same compound, in assay [3], the “Ratio IC50” value was found to be 1.7.
On the same counts, the results for `O=C1Nc2ccccc2/C1=N/NC(=S)Nc1ccccc1Cl` are 1.17 µM, 2.22 µM and 1.9.
In the same order, the values of `O=C1Nc2ccccc2/C1=N/NC(=S)NC1CCCCC1` are 4.38 µM, 9.14 µM and 2.1.
As for `O=C1Nc2ccccc2/C1=N/NC(=S)Nc1ccc(F)cc1`, the IC50 in assay [1] is 1.92 µM; in assay [2] it was 14.2 µM. The “Ratio IC50” value in assay [3] is 7.4.
Regarding `Cc1ccc(NC(=S)N/N=C2\C(=O)Nc3ccccc32)cc1`, the IC50 in assay [1] worked out at 2.6 µM; in assay [2], 24 µM. Further, in assay [3], the “Ratio IC50” value was 9.2.
Take `O=C1Nc2ccccc2/C1=N/NC(=S)Nc1ccc(Cl)cc1`: the IC50 in assay [1] was 4.99 µM; in assay [2] it was 13.4 µM. Also, the “Ratio IC50” value in assay [3] is recorded as 2.7.
For `O=C1Nc2ccccc2/C1=N/NC(=S)Nc1ccccc1`, the IC50 in assay [1] is 1.47 µM; in assay [2] it was 3.53 µM. Besides, the “Ratio IC50” value in assay [3] came out at 2.4.
With `Cc1ccc(NC(=S)N/N=C2\C(=O)Nc3ccccc32)cc1C`, the IC50 in assay [1] was determined as 2.2 µM; in assay [2] it was 4.37 µM. In addition, the “Ratio IC50” value in assay [3] is 2.
